This note sets out measurements from ChEMBL document CHEMBL1144532, “Antiprotozoal and antimicrobial activities of O-alkylated and formylated acylphloroglucinols” (Bioorg Med Chem, 2007).

Molecules are shown by their SMILES. Values after ≈ are worked out from the molar mass of the structure shown. Active and inactive are the calls of the source. The rule behind the calls is not given here. Some results are limits rather than exact numbers.

Data set [1] concerns Leishmania donovani. The experiment in a line: Antileishmanial activity against Leishmania donovani promastigotes after 48 hrs by Alamar blue assay. In kind it is functional, organism-based. Summed up: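 L. donovani promastigotes grown in RPMI 1640 + 10% fetal calf serum at 26 °C; 3-day culture diluted to 5 × 10^5/mL, drug dilutions made directly in suspension, 48 h at 26 °C. Alamar blue fluorescence 544 nm ex/590 nm em; IC50 and IC90 from percent growth vs concentration curves.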

Data set [2] relates to Vero. The experiment in a line: Cytotoxicity against Vero cells up to 23.8 ug/mL by neutral red assay. Format: cell-based. The conditions noted are these: chlorocebus sabaeus.
Data set [3] has as its system LLC-PK1. The experiment in a line: Cytotoxicity against LLC-PK1 cells up to 23.8 ug/mL by neutral red assay. In kind it is cell-based, Sus scrofa. The conditions noted are these: pig.
For data set [4], the system named is Mycobacterium intracellulare. The experiment in a line: Antimicrobial activity against Mycobacterium intracellular. In kind it is functional, organism-based. Summed up: (§1)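 Samples in DMSO serially diluted in 0.9% saline, tested in duplicate; inocula set against 0.5 McFarland standard (absorbance 630 nm) and diluted in broth to recommended levels. Growth, solvent and media controls included. Read at 630 nm, or fluorescence 544ex/590em for M. intracellulare (modified Alamar Blue), before and after incubation; IC50 from percent growth versus concentration.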

The test system of a further data set is Aspergillus fumigatus. The experiment in a line: Antifungal activity against Aspergillus fumigatus. In kind it is functional, organism-based. Summed up: as §1
For data set [5], the system named is Vero. The experiment in a line: Cytotoxicity against Vero cells by neutral red assay. Format: cell-based. The conditions noted are these: chlorocebus sabaeus. Summed up: (§2)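 Cells seeded 25,000/well, grown 24 h, then exposed to samples 48 h; viable cells quantified by neutral red uptake. IC50 taken from logarithmic plots of growth inhibition versus concentration; DMSO vehicle control.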

Data set [6] concerns LLC-PK1. The experiment in a line: Cytotoxicity against LLC-PK1 cells by neutral red assay. Format: cell-based. Conditions: Sus scrofa. Summed up:
as §2

Data set [7] relates to Leishmania donovani. The experiment in a line: Antileishmanial activity against Leishmania donovani promastigotes after 48 hrs at 40 ug/mL by Alamar blue assay. In kind it is functional, organism-based. (In general: The colour change of resazurin is a common sign of viable cells or microbes.)

As usually defined, the IC50 is the midpoint of a concentration-inhibition curve. A high value points to weaker potency. By IC90 is commonly meant the point of the concentration-response curve where the effect stands at 90%. High values mean weaker potency, low ones greater potency. Take `CC(=O)c1c(O)cc(OCCC(C)C)c(C=O)c1O`: the IC50 in the data set on Leishmania donovani [1] stood at 7.8 µg/mL (≈ 29.3 µM). The molecule further returned an IC90 in the data set with Leishmania donovani [1] of more than 40 µg/mL. Moreover, the Activity entry in the data set with Vero [2] and in the data set with LLC-PK1 [3] was “Not Active” throughout.

With `C[C@@H]1CC[C@H]2[C@@H](C)C(=O)O[C@@H]3O[C@@]4(C)CC[C@@H]1[C@]32OO4`, the result (in data set [4]; in the data set with Aspergillus fumigatus) was inactive.

On to `C=CCOc1cc(O)c(C(=O)CC(C)C)c(O)c1C=O`, for which the values for the half-inhibitory concentration (IC50) with Leishmania donovani [1], in the data set on Vero [5] and in the data set with LLC-PK1 [6] were 5.3 µg/mL (≈ 19 µM), 17 µg/mL (≈ 61.1 µM) and 9 µg/mL (≈ 32.3 µM), respectively. The molecule also had a 90% effect concentration (IC90) in the data set on Leishmania donovani [1] of 31 µg/mL (≈ 111 µM).

In the data set with Leishmania donovani [1], `CC(C)CCOc1cc(O)c(C(=O)CC(C)C)c(O)c1C(=O)CC(C)C` had an IC50 of 24 µg/mL (≈ 65.8 µM) and an IC90 of more than 40 µg/mL. Also, the Activity result with Vero [2] is on record as “Not Active”. Moreover, in the data set with LLC-PK1 [3], the Activity entry is “Not Active”.

On to `COc1cccc2c1C(=O)c1c(O)c3c(c(O)c1C2=O)C[C@@](O)(C(=O)CO)C[C@@H]3O[C@H]1C[C@H](N)[C@H](O)[C@H](C)O1`, for which the outcome (in data set [4]; in the data set on Aspergillus fumigatus) was inactive.

As to `C=CCOc1cc(O)c(C(=O)CC(C)C)c(O)c1C(=O)CC(C)C`, in the data set with Leishmania donovani [1], the IC50 came out at 14 µg/mL (≈ 41.9 µM) and the 90% effect level (IC90) was put at 36 µg/mL (≈ 108 µM). Also, in the data set with Vero [2], the Activity entry was “Not Active”. For the same molecule, in the data set with LLC-PK1 [3], the Activity result is recorded as “Not Active”.

For the molecule `O=C(O)c1cn(C2CC2)c2cc(N3CCNCC3)c(F)cc2c1=O`, the result (in data set [4]; with Aspergillus fumigatus) was inactive.

`CC(C)CCOc1cc(O)c(CCC(C)C)c(O)c1C=O`: the IC50 with Leishmania donovani [1] stood at 10 µg/mL (≈ 34 µM); in the data set on Vero [5], 4.6 µg/mL (≈ 15.6 µM); in the data set on LLC-PK1 [6], 11.5 µg/mL (≈ 39.1 µM). Besides, in the data set with Leishmania donovani [1], the IC90 is 36 µg/mL (≈ 122 µM).

In the data set on Leishmania donovani [1], `CC(C)CCOc1cc(O)c(C(=O)CC(C)C)c(O)c1C=O` had an IC50 of 4.2 µg/mL (≈ 13.6 µM) and an IC90 of more than 40 µg/mL. For the same molecule, in the data set on Vero [2], the Activity entry is on record as “Not Active”. In addition, in the data set on LLC-PK1 [3], the Activity entry is listed as “Not Active”.

In the data set on Leishmania donovani [1], `N=C(N)c1ccc(OCCCCCOc2ccc(C(=N)N)cc2)cc1` [PENTAMIDINE] yielded a half-maximal inhibitory concentration (IC50) of 1.5 µg/mL (≈ 4.41 µM) and a concentration for an effect of 90% (IC90) of 4.9 µg/mL (≈ 14.4 µM). Also, the outcome in data set [4] was inactive. In addition, in the data set on Aspergillus fumigatus, the outcome was inactive.

Regarding `CCN(CC)CCCC(C)Nc1ccnc2cc(Cl)ccc12` (stereo unspecified), the outcome (in data set [4]; in the data set on Aspergillus fumigatus) was inactive.

As for `C=CCOc1cc(O)c(C(C)=O)c(O)c1C(C)=O`, the result in the data set on Leishmania donovani [7] was inactive. Also, the Activity result with Vero [2] and in the data set on LLC-PK1 [3] was “Not Active” in each case.

In the case of `C=CCOc1cc(O)c(C(C)=O)c(O)c1C=O`, the result with Leishmania donovani [7] was inactive. Also, the Activity entry in the data set with Vero [2] and with LLC-PK1 [3] was “Not Active” in each case.

Consider `CC(=O)c1c(O)cc(OCCC(C)C)c(C(C)=O)c1O`, for which, in the data set on Leishmania donovani [1], half-maximal inhibition (IC50) was put at 40 µg/mL (≈ 143 µM) and the IC90 was more than 40 µg/mL. In the data set with Vero [2], the Activity result is listed as “Not Active”. For the same molecule, the Activity result with LLC-PK1 [3] is listed as “Not Active”.
